The structures appear in SMILES notation.

Data set [1] concerns Human immunodeficiency virus 1. Nature of the data set: Antiviral activity against HIV-1 3B infected human MT4 cells assessed as inhibition in viral syncytium formation by MTT assay. Type of data set: functional, organism-based. Conditions: Human immunodeficiency virus 1, 3B. A digest of the protocol: (§1)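 MT-4 cells (6 × 10⁵ cells/mL) infected with HIV-1 IIIB or HIV-2 ROD stock at 100–300 CCID50, with serial fivefold compound dilutions in triplicate wells. After 5 days, viability was read by MTT reduction at 540 and 690 nm, using the median OD of three wells. EC50 is the concentration giving 50% inhibition of virus-induced syncytium formation.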
On the technique in general: Tetrazolium assays rely on reduction of a dye to a coloured formazan, in cell work by metabolically active cells.

Data set [2] relates to Human immunodeficiency virus 2. Nature of the data set: Antiviral activity against HIV-2 ROD infected human MT4 cells assessed as inhibition in viral syncytium formation by MTT assay. Type of data set: functional, organism-based. Conditions: Human immunodeficiency virus 2, ISOLATE ROD. A digest of the protocol: as §1
Data set [3] can be described thus: Cytotoxicity against mock-infected human MT4 cells by MTT assay. It is filed as cell-based. A digest of the protocol:
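Mock-infected MT-4 cells (6 × 10⁵ cells/mL) were run in parallel with the infected wells, with serial fivefold compound dilutions in triplicate. After 5 days, viability was read by MTT at 540 and 690 nm, using the median OD of three wells. CC50 is the concentration that reduces OD540 of mock-infected controls by 50%.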

Data set [4] can be described thus: Selectivity index, ratio of CC50 for human MT4 cells to EC50 for HIV-1 3B. It is filed as toxicity, cell-based. As to conditions: read-out: Ratio CC50/EC50. A digest of the protocol:
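SI is the ratio CC50/EC50, both taken from parallel 5-day MTT assays in MT-4 cells. CC50 comes from mock-infected cells and EC50 from HIV-1 IIIB-infected cells.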

Data set [5] relates to Human immunodeficiency virus 1. The data set can be described thus: Antiviral activity against HIV-1 RES056 harboring RT K103N/Y181C mutant gene infected human MT4 cells assessed as inhibition in viral syncytium formation by MTT assay. Type of data set: functional, organism-based. As to conditions: Human immunodeficiency virus 1, RES056, MT4. Put shortly:
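MT-4 cells infected with double-mutant RT (K103N/Y181C) HIV-1 RES056; compounds added as serial fivefold dilutions in triplicate wells with mock-infected parallels. Cells at 6 × 10⁵ cells/mL. Viability read by MTT after five days at 540 and 690 nm, median OD of three wells. EC50 is the concentration inhibiting virus-induced syncytium formation by 50%.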

Take `Cc1cc(C)c(-n2c(SCC(=O)Nc3ccccc3)nc3cccnc32)c(C)c1`: the EC50 in data set [1] and in data set [2] was above 26 µM in each case. Also, in data set [3], the CC50 (as a rule, the concentration that lowers cell viability or growth by half) worked out at 26 µM. In addition, the selectivity ratio in data set [4] was below 1.
Take `Cc1cc(C)c(-n2c(SCC(=O)Nc3ccccc3Cl)nc3cccnc32)c(C)c1`: the EC50 in data set [1] and in data set [2] was above 3.9 µM each time. For the same compound, in data set [3], the midpoint of cytotoxicity, the CC50, lay at 3.9 µM. Further, in data set [4], the selectivity ratio was below 1.
Take `Cc1cc(C)c(-n2c(SCC(=O)Nc3ccccc3F)nc3cccnc32)c(C)c1`: the EC50 in data set [1] and in data set [2] was above 3.7 µM each time. The compound also came in with a CC50 in data set [3] of 3.7 µM. Besides, in data set [4], the selectivity ratio is below 1.
For `Cc1cc(C)c(-n2c(SCC(=O)Nc3ccccc3Br)nc3cccnc32)c(C)c1`, the EC50 in data set [1] and in data set [2] was above 5.6 µM each time. Moreover, in data set [3], the CC50 is 5.6 µM. In addition, the selectivity ratio in data set [4] was below 1.
Turning to `Cc1cc(C)c(-n2c(SCC(=O)Nc3ccc(C)cc3Br)nc3cccnc32)c(C)c1`, the EC50 in data set [1] and in data set [2] was above 0.99 µM in each case. This compound also registered a CC50 in data set [3] of 0.99 µM. In addition, the selectivity ratio in data set [4] was below 1.
In the case of `Cc1cc(C)c(-n2c(SCC(=O)Nc3ccc(C)cc3[N+](=O)[O-])nc3cccnc32)c(C)c1`, the EC50 in data set [1] and in data set [2] was above 144 µM each time. Besides, in data set [3], the CC50 worked out at 144 µM. The selectivity ratio in data set [4] was below 1.
For the compound `Cc1cc(C)c(-n2c(SCC(=O)Nc3ccccc3[N+](=O)[O-])nc3cccnc32)c(C)c1`, the values for the EC50 in data set [5], in data set [1] and in data set [2] were above 39 µM, at least 6.7 µM and above 39 µM, respectively. In addition, half-maximal cytotoxicity in data set [3] (CC50) was put at 39 µM. In addition, in data set [4], the selectivity ratio was at most 6.
Consider `CC(=O)c1ccc(NC(=O)CSc2nc3cccnc3n2-c2c(C)cc(C)cc2C)c(Br)c1`, for which the EC50 (commonly the midpoint of the concentration-response curve) in data set [5] is above 46 µM; in data set [1], 3.6 µM; in data set [2], above 46 µM. Also, in data set [3], it took 46 µM to reach half-maximal cytotoxicity (CC50). The selectivity ratio in data set [4] came to 13.
Turning to `Cc1cc(C)c(-n2c(SCC(=O)Nc3cccnc3Cl)nc3cccnc32)c(C)c1`, the EC50 in data set [1] and in data set [2] was above 6 µM in each case. The same compound registered a CC50 in data set [3] of 6 µM. The selectivity ratio in data set [4] was below 1.
With `Cc1cc(C)c(-n2c(SCC(=O)Nc3ccc(Cl)cc3Cl)nc3cccnc32)c(C)c1`, the EC50 in data set [1] and in data set [2] was above 3 µM in each case. The compound further showed a CC50 in data set [3] of 3.9 µM. In addition, the selectivity ratio in data set [4] was below 1.
Turning to `Cc1cc(C)c(-n2c(SCC(=O)Nc3ccccc3C)nc3cccnc32)c(C)c1`, the EC50 in data set [1] and in data set [2] was above 15 µM each time. The compound further displayed a CC50 in data set [3] of 15 µM. The selectivity ratio in data set [4] was below 1.
With `COC(=O)c1ccc(NC(=O)CSc2nc3cccnc3n2-c2c(C)cc(C)cc2C)c(Br)c1`, the figures for the EC50 in data set [5], in data set [1] and in data set [2] were above 80 µM, 8.9 µM and above 80 µM, respectively. Moreover, the midpoint of cytotoxicity in data set [3], the CC50, lay at 80 µM. Also, in data set [4], the selectivity ratio came out at 9.
`CCOC(=O)c1ccc(NC(=O)CSc2nc3cccnc3n2-c2c(C)cc(C)cc2C)c(Br)c1`: the EC50 in data set [5] was above 117 µM; in data set [1] it was 9.9 µM; in data set [2], above 117 µM. Besides, half-maximal cytotoxicity in data set [3] (CC50) was put at 117 µM. Further, the selectivity ratio in data set [4] was determined as 12.
With `Cc1cc(C)c(-n2c(SCC(=O)Nc3ccc([N+](=O)[O-])cc3Cl)nc3cccnc32)c(C)c1`, the EC50 in data set [1] and in data set [2] was above 25 µM throughout. The CC50 in data set [3] worked out at 25 µM. In addition, in data set [4], the selectivity ratio was below 1.
With `Cc1cc(C)c(-n2c(SCC(=O)Nc3ncc(C)cc3Br)nc3cccnc32)c(C)c1`, the EC50 in data set [1] and in data set [2] was above 102 µM each time. Besides, in data set [3], the CC50 is 102 µM. Moreover, the selectivity ratio in data set [4] is below 1.
Turning to `Cc1cc(C)c(-n2c(SCC(=O)Nc3ccc(S(N)(=O)=O)cc3Br)nc3cccnc32)c(C)c1`, the values for the EC50 in data set [5], in data set [1] and in data set [2] were above 22 µM, 0.75 µM and above 22 µM, respectively. Also, in data set [3], the CC50 was determined as 22 µM. In data set [4], the selectivity ratio came out at 30.
As for `Cc1cc(C)c(-n2c(SCC(=O)Nc3ccccc3)nc3cnccc32)c(C)c1`, the EC50 in data set [1] and in data set [2] was above 17 µM each time. In data set [3], this compound showed a CC50 of 17 µM. Further, in data set [4], the selectivity ratio is below 1.
For `Cc1cc(C)c(-n2c(SCC(=O)Nc3ccccc3Cl)nc3cnccc32)c(C)c1`, the EC50 in data set [1] and in data set [2] was above 19 µM throughout. This compound had a CC50 in data set [3] of 19 µM. Also, the selectivity ratio in data set [4] was below 1.
In the case of `Cc1cc(C)c(-n2c(SCC(=O)Nc3ccccc3F)nc3cnccc32)c(C)c1`, the EC50 in data set [1] and in data set [2] was above 18 µM throughout. In data set [3], this compound returned a CC50 of 18 µM. For the same compound, in data set [4], the selectivity ratio is below 1.
Turning to `Cc1cc(C)c(-n2c(SCC(=O)Nc3ccccc3Br)nc3cnccc32)c(C)c1`, the results for the EC50 in data set [5], in data set [1] and in data set [2] were above 22 µM, 5.2 µM and above 22 µM, respectively. The CC50 in data set [3] came out at 22 µM. Besides, in data set [4], the selectivity ratio was 4.
Take `Cc1cc(C)c(-n2c(SCC(=O)Nc3ccc(C)cc3Br)nc3cnccc32)c(C)c1`: the EC50 in data set [1] and in data set [2] was above 5.9 µM in each case. In data set [3], this compound displayed a CC50 of 5.9 µM. Also, the selectivity ratio in data set [4] is below 1.
For the compound `Cc1cc(C)c(-n2c(SCC(=O)Nc3ccc(C)cc3[N+](=O)[O-])nc3cnccc32)c(C)c1`, the figures for the EC50 in data set [5], in data set [1] and in data set [2] were above 6.2 µM, at least 1.2 µM and above 6.2 µM, respectively. This compound also displayed a CC50 in data set [3] of 6.2 µM. Besides, the selectivity ratio in data set [4] was at most 5.
As for `Cc1cc(C)c(-n2c(SCC(=O)Nc3ccccc3C)nc3cnccc32)c(C)c1`, the EC50 in data set [1] and in data set [2] was above 22 µM throughout. Further, in data set [3], the CC50 amounted to 22 µM. The selectivity ratio in data set [4] is below 1.
For the compound `Cc1cc(C)c(-n2c(SCC(=O)Nc3ncc(C)cc3Br)nc3cnccc32)c(C)c1`, the EC50 in data set [1] and in data set [2] was above 61 µM each time. This compound also registered a CC50 in data set [3] of 61 µM. Also, the selectivity ratio in data set [4] was below 1.
Turning to `O=C(CSc1snnc1-c1ccc(Br)cc1Br)Nc1cccnc1Cl`, the half-maximal effective concentration (EC50) in data set [1] came to 0.0364 µM. In addition, the selectivity ratio in data set [4] is above 6460.
Consider `CC(C)Nc1cccnc1N1CCN(C(=O)c2cc3cc(NS(C)(=O)=O)ccc3[nH]2)CC1` [DELAVIRDINE], for which the EC50 in data set [5] was above 36.2 µM. Also, the CC50 in data set [3] was above 36 µM. Besides, the selectivity ratio in data set [4] was above 1030.
As for `O=C1Nc2ccc(Cl)cc2[C@@](C#CC2CC2)(C(F)(F)F)O1` [EFAVIRENZ], the CC50 in data set [3] was above 6.3 µM. Moreover, in data set [4], the selectivity ratio is above 964.
`Cc1ccnc2c1NC(=O)c1cccnc1N2C1CC1` [NEVIRAPINE]: the EC50 in data set [5] was above 15 µM. This compound had a CC50 in data set [3] above 15 µM. Moreover, the selectivity ratio in data set [4] is above 75.
In the case of `Nc1ccn([C@H]2CC[C@@H](CO)O2)c(=O)n1` [ZALCITABINE], in data set [2], the EC50 came out at 1.7 µM. For the same compound, the CC50 in data set [3] is above 95 µM. Besides, the selectivity ratio in data set [4] is above 68.
In the case of `Cc1cn([C@H]2C[C@H](N=[N+]=[N-])[C@@H](CO)O2)c(=O)[nH]c1=O` [ZIDOVUDINE], the values for the EC50 in data set [5] and in data set [1] were 0.01 µM and 6 µM, respectively. The compound also gave a CC50 in data set [3] of at least 50 µM. Besides, in data set [4], the selectivity ratio is at least 8300.

These data come from ChEMBL document CHEMBL2086251, “Arylazolyl(azinyl)thioacetanilides. Part 10: design, synthesis and biological evaluation of novel substituted imidazopyridinylthioacetanilides as potent HIV-1 inhibitors” (Bioorg Med Chem, 2012).
